Reference: ChEMBL document CHEMBL1149665, “Synthesis and biological evaluation of cepharadiones A and B and related dioxoaporphines” (2007)
In brackets after ≈: the same amount, converted by molar mass.

Tests used:
Type in all cases: functional
KM-20L2 = assay: Growth inhibition of human KM20L2 cells after 48 hrs by SRB assay; conditions: KM-20L2, 48 h
In short: (§1)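 Cells seeded in 5% fetal bovine serum/RPMI1640 and incubated 24 h before serial compound dilutions were added. After 48 h exposure, cells were fixed with trichloroacetic acid and stained with sulforhodamine B (NCI standard SRB protocol), and optical density was read. GI50, the concentration causing 50% reduction in net protein increase, was calculated from the optical density data; values reported in µg/mL.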

MCF7 = assay: Growth inhibition of human MCF7 cells after 48 hrs by SRB assay; conditions: MCF7, 48 h; in short: as §1
BXPC-3 = assay: Growth inhibition of human BXPC3 cells after 48 hrs by SRB assay; conditions: BXPC-3, 48 h; in short: as §1
DU-145 = assay: Growth inhibition of human DU145 cells after 48 hrs by SRB assay; conditions: DU-145, 48 h; in short: as §1
NCI-H460 = assay: Growth inhibition of human NCI-H460 cells after 48 hrs by SRB assay; conditions: NCI-H460, 48 h; in short: as §1
SF-268 = assay: Growth inhibition of human SF268 cells after 48 hrs by SRB assay; conditions: SF-268, 48 h; in short: as §1

Row | GI50 (MCF7) | GI50 (BXPC-3) | GI50 (DU-145) | GI50 (NCI-H460) | Structure (SMILES) | GI50 (KM-20L2) | GI50 (SF-268)
1 | 8.4 µg/mL (≈ 29 µM) | > 10 µg/mL | > 10 µg/mL | 2.3 µg/mL (≈ 7.95 µM) | Cc1cc2c3c(cc4ccccc4c3c1C)N(C)C(=O)C2=O | 4.2 µg/mL (≈ 14.5 µM) | 0.7 µg/mL (≈ 2.42 µM)
2 | > 10 µg/mL | > 10 µg/mL | 36.1 µg/mL (≈ 112 µM) | > 10 µg/mL | COc1cc2c3c(cc4ccccc4c3c1OC)N(C)C(=O)C2=O [CEPHARADIONE B] | > 10 µg/mL | 22.8 µg/mL (≈ 71 µM)
3 | > 10 µg/mL | > 10 µg/mL | > 10 µg/mL | > 10 µg/mL | CCOc1ccc2c3c(cc4ccccc4c13)N(C)C(=O)C2=O | > 10 µg/mL | > 10 µg/mL
4 | 0.66 µg/mL (≈ 2.27 µM) | 1.6 µg/mL (≈ 5.49 µM) | 1.3 µg/mL (≈ 4.46 µM) | 0.46 µg/mL (≈ 1.58 µM) | COc1ccc2c3c(cc4ccccc4c13)N(C)C(=O)C2=O | 0.82 µg/mL (≈ 2.81 µM) | 0.42 µg/mL (≈ 1.44 µM)
5 | 6.3 µg/mL (≈ 20.6 µM) | > 10 µg/mL | 4.3 µg/mL (≈ 14.1 µM) | 2.5 µg/mL (≈ 8.19 µM) | CN1C(=O)C(=O)c2cc3c(c4c2c1cc1ccccc14)OCO3 [CEPHARADIONE A] | 17.3 µg/mL (≈ 56.7 µM) | 2.9 µg/mL (≈ 9.5 µM)
